The values below come from ChEMBL document CHEMBL3593182, “Phytochemical Investigation of the Constituents Derived from the Australian Plant Macropidia fuliginosa” (2015).

Calls of active or inactive are those of the source. The calls are words filed in the database; no cut-off is given here.

One experiment concerns Streptococcus pyogenes. The experiment can be described thus: Antimicrobial activity against Streptococcus pyogenes 345/1 assessed as zone of inhibition at 2862 uM incubated overnight at 37 degC. Format: functional. To be noted: read-out: IZ. The method, boiled down:
(§1)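 Pure isolates screened against a panel of five bacteria and one fungus, each at a single concentration within 1639–5230 μM. A commercial antibiotic and antifungal agent were tested in parallel as references. Growth inhibition was recorded as the zone of inhibition.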

The subject of experiment [1] is Staphylococcus aureus. The experiment is described as follows: Antimicrobial activity against Staphylococcus aureus ATCC 25923 assessed as zone of inhibition at 2862 uM incubated overnight at 37 degC. To be noted: read-out: IZ. Format: functional. Put shortly:
as §1

In another experiment the test system is Escherichia coli. The experiment can be described thus: Antimicrobial activity against Escherichia coli ATCC 25922 assessed as zone of inhibition at 2862 uM incubated overnight at 37 degC. The experiment is classed as functional, organism-based. Put shortly: as §1
Another experiment deals with Pseudomonas aeruginosa. The experiment is described as follows: Antimicrobial activity against Pseudomonas aeruginosa ATCC 27853 assessed as zone of inhibition at 2862 uM incubated overnight at 37 degC. The experiment is classed as functional. To be noted: read-out: IZ. The method, boiled down:
as §1

Experiment [2] concerns Staphylococcus aureus. The experiment can be described thus: Antimicrobial activity against methicillin-resistant Staphylococcus aureus 344/2-32 assessed as zone of inhibition at 2862 uM incubated overnight at 37 degC. To be noted: read-out: IZ. The experiment is classed as functional.

With `CC1(C)S[C@@H]2[C@H](NC(=O)[C@H](N)c3ccccc3)C(=O)N2[C@H]1C(=O)O` [AMPICILLIN], the zone of inhibition at 2862 µM with Streptococcus pyogenes was determined as 20 mm; in the experiment on Staphylococcus aureus [1] it was 15 mm; in the experiment with Pseudomonas aeruginosa it was 2 mm; in the experiment with Staphylococcus aureus [2], 3 mm. The “inhibition zone (IZ)” value in the experiment on Escherichia coli is “inactive”.
